Results from the RNAGym collection of RNA variant scans (doi:10.1126/science.aae0568).
Fewer inactive variants are shown than the library holds.

B1: tRNA (parent)
chain: GUUCCGUUGGCGUAAUGGUAACGCGUCUCCCUCCUAAGGAGAAGACUGCGGGUUCGAGUCCCGUACGGAACG

Variants of: B1
Assay: yeast fitness relative to wild type (ratio to wild type); higher = fitter; tRNA-Arg(CCU), competitive growth, 37 C, YPD
Outline: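 Changes in genotype frequencies gave Darwinian fitness relative to wild type. Frequencies were read by 100-nucleotide paired-end sequencing of gene amplicons before and after pooled Saccharomyces cerevisiae strains, carrying tRNA-Arg(CCU) gene variants at the native locus, were competed in YPD at 37°C for 24 hours in six replicates. A genotype was kept only with ≥ 100 starting reads, and estimates < 0.5 were set to 0.5.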

Variant | yeast fitness
GUUCCGUUGGCGUAAUGGUAACGCGUCUCCCUCCUAAGGAGAAGCCUGCGGGUUCGAGUCCCAUACGGAACG [A45C G63A] | 0.85
GUUCCGUUGGCGUAAUGGUAACGCGUCUCCCUCCUAAGGAGAAGCCUGCGGGUUCGAGUCCCGUACAGAACG [A45C G67A] | 0.814
GUUCCGUUGGCGUAAUGGUAACGCGUCUCCCUCCUAAGGAGAAGCCAGCGGGUUCGAGUCCCGUAUGGAACG [A45C U47A C66U] | 0.595
GUUCCGUUGGCGUAAUGGUAACGCGUCUCCCUCCUAAGGAGAAGCCCGUGGGUUCGAGUCCCGUACGGAACG [A45C U47C C49U] | 0.806
GUUCCGUUGGCGUAAUGGUAACGCGUCUCCCUCCUAAGGAGAAGCCUGCGGGAUCGAGUCCCGUACGGAACG [A45C U53A] | 0.727
GUUCCGUUGGCGUAAUGGUAACGCGUCUCCCUCCUAAGGAGAAGCCUGCGGGAUCGAGUGCCGUACGGAACG [A45C U53A C60G] | 0.536
GUUCCGUUGGCGUAAUGGUAACGCGUCUCCCUCCUAAGGAGAAGCCUGCGGGCUCGAGUCCCGUACGGAACG [A45C U53C] | 0.823
GUUCCGUUGGCGUAAUGGUAACGCGUCUCCCUCCUAAGGAGAAGCCUGCGGGUGCGAGUCCCGUACGGAACG [A45C U54G] | 0.605
GUUCCGUUGGCGUAAUGGUAACGCGUCUCCCUCCUAAGGAGAAGCCUGCGGGUUCGAGCCCCGUACGGACCG [A45C U59C A70C] | 0.741
GUUCCGUUGGCGUAAUGGUAACGCGUCUCCCUCCUAAGGAGAAGCCUGCGGGUUCGAGGCCCGUACGGAACG [A45C U59G] | 0.713
GUUCCGUUGGCGUAAUGGUAACGCGUCUCCCUCCUAAGGAGAAGCCUGCGGGUUCGAGUCCCGCCCGGAACG [A45C U64C A65C] | 0.965
GUUCCGUUGGCGUAAUGGUAACGCGUCUCCCUCCUAAGGAGAAGCCUGCGGGUUCGAGUCCCGGACGGAACG [A45C U64G] | 0.654
GUUCCGUUGGCGUAAUGGUAACGCGUCUCCCUCCUAAGGAGAAGGCUGCGGGUUCGCGUCCCGUACGGAACG [A45G A57C] | 0.668
GUUCCGUUGGCGUAAUGGUAACGCGUCUCCCUCCUAAGGAGAAGGCUGCGGGUUCGAGUCCCGUGCGGAACG [A45G A65G] | 1.04
GUUCCGUUGGCGUAAUGGUAACGCGUCUCCCUCCUAAGGAGAAGGCUGCGGGUUCGAGUCCCGUGCGGACCG [A45G A65G A70C] | 0.666
GUUCCGUUGGCGUAAUGGUAACGCGUCUCCCUCCUAAGGAGAAGGCUGCGGGUUCGAGUCCCGUACGGCACG [A45G A69C] | 0.912
GUUCCGUUGGCGUAAUGGUAACGCGUCUCCCUCCUAAGGAGAAGGCUGCGGGUUCGAGUCCCGUACGGUACG [A45G A69U] | 1.01
GUUCCGUUGGCGUAAUGGUAACGCGUCUCCCUCCUAAGGAGAAGGCUGCGGGUUCGAGUCCCGUACGGAGCG [A45G A70G] | 1.19
GUUCCGUUGGCGUAAUGGUAACGCGUCUCCCUCCUAAGGAGAAGGCUGCGGGUUCGAGUCCCGUACGGAUCG [A45G A70U] | 0.913

Variant | yeast fitness
GUUCCGUUGGCGUAAUGGUAACGCGUCUCCCUCCUAAGGAGAAGGGUGCGGGUUCGAGUCCCGUACGGAACG [A45G C46G] | 0.87
GUUCCGUUGGCGUAAUGGUAACGCGUCUCCCUCCUAAGGAGAAGGGUGCGGGUGCGAGUCCCGUACGGACCG [A45G C46G U54G A70C] | ≤ 0.5
GUUCCGUUGGCGUAAUGGUAACGCGUCUCCCUCCUAAGGAGAAGGCUGAGGGUUCGAGUCCCGUACGGAACG [A45G C49A] | 0.609
GUUCCGUUGGCGUAAUGGUAACGCGUCUCCCUCCUAAGGAGAAGGCUGAGGGUUCGAGUCCAGUACGGAACG [A45G C49A C62A] | ≤ 0.5
GUUCCGUUGGCGUAAUGGUAACGCGUCUCCCUCCUAAGGAGAAGGCUGGGGGUUCGAGUCCCGUUCGGAACG [A45G C49G A65U] | 0.56
GUUCCGUUGGCGUAAUGGUAACGCGUCUCCCUCCUAAGGAGAAGGCUGUGGGUUCGAGUCCCGUACGGUACG [A45G C49U A69U] | 1.04
GUUCCGUUGGCGUAAUGGUAACGCGUCUCCCUCCUAAGGAGAAGGCUGUGGGUUGGAGUCGCGUACGGAACG [A45G C49U C55G C61G] | 0.732
GUUCCGUUGGCGUAAUGGUAACGCGUCUCCCUCCUAAGGAGAAGGCUGCGGGUUAAAGUCCCGUACAGAACG [A45G C55A G56A G67A] | ≤ 0.5
GUUCCGUUGGCGUAAUGGUAACGCGUCUCCCUCCUAAGGAGAAGGCUGCGGGUUUGAGUCGCGUACGGCACG [A45G C55U C61G A69C] | ≤ 0.5
GUUCCGUUGGCGUAAUGGUAACGCGUCUCCCUCCUAAGGAGAAGGCUGCGGGUUCGAGUGCCGUACGGAACG [A45G C60G] | 0.821
GUUCCGUUGGCGUAAUGGUAACGCGUCUCCCUCCUAAGGAGAAGGCUGCGGGUUCGAGUUCCGUACGGAACG [A45G C60U] | 0.743
GUUCCGUUGGCGUAAUGGUAACGCGUCUCCCUCCUAAGGAGAAGGCUGCGGGUUCGAGUCACGUUCGGAACG [A45G C61A A65U] | ≤ 0.5
GUUCCGUUGGCGUAAUGGUAACGCGUCUCCCUCCUAAGGAGAAGGCUGCGGGUUCGAGUCGCGUCCGGAUCG [A45G C61G A65C A70U] | ≤ 0.5
GUUCCGUUGGCGUAAUGGUAACGCGUCUCCCUCCUAAGGAGAAGGCUGCGGGUUCGAGUCCAGUACGGCACG [A45G C62A A69C] | 0.595
GUUCCGUUGGCGUAAUGGUAACGCGUCUCCCUCCUAAGGAGAAGGCUACGGGUUCCAGUGCCGUACGGAACG [A45G G48A G56C C60G] | ≤ 0.5
GUUCCGUUGGCGUAAUGGUAACGCGUCUCCCUCCUAAGGAGAAGGCUCCGGGUUCAAGUCCCGUACGGAACG [A45G G48C G56A] | 0.968
GUUCCGUUGGCGUAAUGGUAACGCGUCUCCCUCCUAAGGAGAAGGCUGCCGGUACGAGUCCCGUACAGAACG [A45G G50C U54A G67A] | 0.803
GUUCCGUUGGCGUAAUGGUAACGCGUCUCCCUCCUAAGGAGAAGGCUGCGAGUUCGAGUCCCGUACAGAACG [A45G G51A G67A] | 0.601
